Experimental data as given in ChEMBL document CHEMBL4385606, “3,5,7-Substituted Pyrazolo[4,3- d]pyrimidine Inhibitors of Cyclin-Dependent Kinases and Their Evaluation in Lymphoma Models” (J Med Chem, 2019).
pIC50: −log10 of the molar value. Calls of active or inactive are those of the source. The rule behind the calls is not given here.

Legend:
[1] = target: Cyclin-dependent kinase 2/cyclin E1 (Homo sapiens, UniProt P24941); test: Inhibition of His-tagged CDK2/Cyclin-E1 (unknown origin) expressed in baculovirus infected Sf9 insect cells using histone H1 as substrate measured in presence of [gamma-33P]ATP; assay type: cell-based
[2] = system: HT; test: Antiproliferative activity against human HT cells measured after 72 hrs by calcein AM dye-based fluorescence assay; assay type: functional
How it was run: (§1)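 Cells exposed in triplicate to six concentrations for 72 h; calcein AM added for 1 h, live-cell fluorescence read at 485/538 nm (ex/em). GI50 taken from dose-response curves.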

[3] = Antiproliferative activity against human Mino cells measured after 72 hrs by calcein AM dye-based fluorescence assay; assay type: functional; how it was run: as §1
[4] = target: Serine/threonine-protein kinase Chk2 (Homo sapiens, UniProt O96017); test: Inhibition of CHK2 (unknown origin)
[5] = system: U2932; test: Antiproliferative activity against human U2932 cells assessed as growth inhibition measured after 72 hrs by calcein AM dye-based fluorescence assay; assay type: functional, cell-based; conditions: U2932, 72 h; how it was run: as §1
[6] = system: OCI-Ly7; test: Antiproliferative activity against human OCI-LY7 cells assessed as growth inhibition measured after 72 hrs by calcein AM dye-based fluorescence assay; assay type: functional, cell-based; conditions: OCI-Ly7, 72 h; how it was run: as §1
[7] = system: SU-DHL10; test: Antiproliferative activity against human SUDHL10 cells assessed as growth inhibition measured after 72 hrs by calcein AM dye-based fluorescence assay; assay type: functional, cell-based; conditions: SU-DHL10, 72 h; how it was run: as §1
[8] = Antiproliferative activity against human UPF1H cells assessed as growth inhibition measured after 72 hrs by calcein AM dye-based fluorescence assay; assay type: functional, cell-based; how it was run: as §1
[9] = system: CCRF-CEM; test: Antiproliferative activity against human CEM cells assessed as growth inhibition measured after 72 hrs by calcein AM dye-based fluorescence assay; assay type: functional, cell-based; how it was run: as §1
[10] = system: HeLa; test: Antiproliferative activity against human HeLa cells assessed as growth inhibition measured after 72 hrs by calcein AM dye-based fluorescence assay; assay type: functional, cell-based; how it was run: as §1
[11] = organism: Homo sapiens; test: Induction of apoptosis in human Mino cells assessed as reduction in MCL1 expression at 1.5 to 12.5 nM after 24 hrs by immunoblotting analysis; assay type: functional, cell-based
How it was run: (§2)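 Lymphoma cell lines were cultured as the providers instruct and exposed to compound at several doses or for several times. Lysates were run on SDS-PAGE and blotted to nitrocellulose. Blots were blocked, incubated overnight with primary antibodies diluted in PBS with 5% milk and 0.1% Tween 20, then with peroxidase-conjugated secondaries, and detected by chemiluminescence on a CCD camera.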

[12] = organism: Homo sapiens; test: Induction of apoptosis in human Mino cells assessed as caspase 7 activation at 1.5 to 12.5 nM after 24 hrs by immunoblotting analysis; assay type: functional, cell-based; how it was run: as §2
[13] = organism: Homo sapiens; test: Induction of apoptosis in human Mino cells assessed as effect on BCL-xL protein expression at 1.5 to 12.5 nM after 24 hrs by immunoblotting analysis; assay type: functional, cell-based; how it was run: as §2
[14] = target: Cyclin-dependent kinase 7 (Homo sapiens) (UniProt P50613); test: Inhibition of CDK7 in human Mino cells assessed as decrease in phosphorylation of RNA polymerase 2 C-terminal domain at Ser 2 residue at 12.5 nM by immunoblotting analysis; assay type: cell-based; conditions: TDE = time-dependent effect
How it was run: (§3)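 MINO lymphoma cells were treated at 12.5 nM, with time points over 24 h. Lysates were separated by SDS-PAGE and blotted to nitrocellulose. Phospho-RNA polymerase II CTD (Ser2, Ser5) and phospho-Rb (Ser608, Ser780) were probed with primary antibodies overnight and peroxidase-conjugated secondaries. Detection was by chemiluminescence on a CCD camera.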

[15] = target: Cyclin-dependent kinase 2 (Homo sapiens) (UniProt P24941); test: Inhibition of CDK2 in human Mino cells assessed as decrease in phosphorylation of Rb at Ser 608 residue at 12.5 nM by immunoblotting analysis; assay type: cell-based; conditions: TDE = time-dependent effect; how it was run: as §3
[16] = target: Cyclin-dependent kinase 7 (Homo sapiens) (UniProt P50613); test: Inhibition of CDK7 in human Mino cells assessed as decrease in phosphorylation of Rb at Ser 780 residue at 12.5 nM by immunoblotting analysis; assay type: cell-based; conditions: TDE = time-dependent effect; how it was run: as §3
[17] = system: Homo sapiens; test: Antitumor activity against human Mino cells xenografted in NSG mouse assessed as inhibition of tumor growth at 10 mg/kg, iv administered daily measured every day during compound dosing by caliper method; assay type: functional, organism-based
How it was run: (§4)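 Female NSG mice, 8-12 weeks old, given cells s.c.; once all had palpable tumors, daily i.v. tail-vein dosing at 10 mg/kg in PBS. Two perpendicular tumor diameters measured daily by caliper. Study ended when any mouse's tumor reached ≥2 cm. Groups: MINO n=10, MAVER-1 n=12, Hbl-2 n=8, VFN-M1 PDX n=10.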

[18] = system: Homo sapiens; test: Antitumor activity against patient-derived VFN-M1 cells xenografted in NSG mouse assessed as inhibition of tumor growth at 10 mg/kg, iv administered daily measured every day during compound dosing by caliper method; assay type: functional, organism-based; how it was run: as §4
[19] = system: Mus musculus; test: Ex vivo antitumor activity against human Mino cells xenografted NSG mouse assessed as down regulation of XIAP expression at 5 to 10 mg/kg, iv measured after 24 hrs by immunoblotting analysis; assay type: functional, organism-based
How it was run: (§5)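 NSG mice bearing palpable s.c. tumors received a single i.v. dose (5 or 10 mg/kg) and were euthanized after 24 h. Excised tumors were filtered through 45 µm nylon mesh, lysed and run on SDS-PAGE, transferred to nitrocellulose, probed overnight with primary antibodies in PBS with 5% milk and 0.1% Tween 20, then peroxidase secondaries, with chemiluminescent detection.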

[20] = system: Mus musculus; test: Ex vivo antitumor activity against human Mino cells xenografted NSG mouse assessed as down regulation of MCL1 expression at 5 to 10 mg/kg, iv measured after 24 hrs by immunoblotting analysis; assay type: functional, organism-based; how it was run: as §5
[21] = system: Mus musculus; test: Ex vivo antitumor activity against human Mino cells xenografted NSG mouse assessed as effect on BCL-2 expression at 5 to 10 mg/kg, iv measured after 24 hrs by immunoblotting analysis; assay type: functional, organism-based; how it was run: as §5
[22] = system: Mus musculus; test: Ex vivo antitumor activity against Maver1 xenografted NSG mouse assessed as down regulation of XIAP expression at 10 mg/kg, iv measured after 24 hrs by immunoblotting analysis; assay type: functional, organism-based; how it was run: as §5
[23] = system: Mus musculus; test: Ex vivo antitumor activity against human UPF1H cells xenografted NSG mouse assessed as increase in cleaved caspase 9 expression at 5 to 10 mg/kg, iv measured after 24 hrs by immunoblotting analysis; assay type: functional, organism-based
How it was run: (§6)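 Female NSG mice, 8-12 weeks old, implanted s.c. with lymphoma cells. Once tumors were palpable, mice received a single tail-vein i.v. dose (5 or 10 mg/kg) of compound dissolved in PBS. Mice were euthanized 24 h later. Tumors were excised, filtered through 45 µm nylon mesh and lysed, then proteins were analysed by immunoblotting.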

[24] = system: Mus musculus; test: Ex vivo antitumor activity against human UPF1H cells xenografted NSG mouse assessed as down regulation of MCL1 expression at 5 to 10 mg/kg, iv measured after 24 hrs by immunoblotting analysis; assay type: functional, organism-based; how it was run: as §6
[25] = system: Mus musculus; test: Ex vivo antitumor activity against human Mino cells xenografted NSG mouse decrease in phosphorylation of Rb at […] residue at 5 to 10 mg/kg, iv measured after 24 hrs by immunoblotting analysis; assay type: functional, organism-based; how it was run: as §6
[26] = system: Mus musculus; test: Ex vivo antitumor activity against human UPF1H cells xenografted NSG mouse decrease in phosphorylation of RNA polymerase 2 C-terminal domain at Ser 5 residue at 5 to 10 mg/kg, iv measured after 24 hrs by immunoblotting analysis; assay type: functional, organism-based; how it was run: as §6

Chain of Cyclin-dependent kinase 7 (Homo sapiens) (P50613 whole entry, the tested form may be a part): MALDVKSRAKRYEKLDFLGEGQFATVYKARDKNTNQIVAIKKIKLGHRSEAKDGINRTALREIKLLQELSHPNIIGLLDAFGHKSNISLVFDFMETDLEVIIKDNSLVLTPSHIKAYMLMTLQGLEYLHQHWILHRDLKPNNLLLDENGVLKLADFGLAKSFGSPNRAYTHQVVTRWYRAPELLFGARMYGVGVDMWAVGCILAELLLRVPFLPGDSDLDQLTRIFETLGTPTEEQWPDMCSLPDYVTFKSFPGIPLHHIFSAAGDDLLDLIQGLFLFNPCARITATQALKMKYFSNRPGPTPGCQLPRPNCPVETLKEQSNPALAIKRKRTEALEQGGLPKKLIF
Chain of Serine/threonine-protein kinase Chk2 (O96017 whole entry): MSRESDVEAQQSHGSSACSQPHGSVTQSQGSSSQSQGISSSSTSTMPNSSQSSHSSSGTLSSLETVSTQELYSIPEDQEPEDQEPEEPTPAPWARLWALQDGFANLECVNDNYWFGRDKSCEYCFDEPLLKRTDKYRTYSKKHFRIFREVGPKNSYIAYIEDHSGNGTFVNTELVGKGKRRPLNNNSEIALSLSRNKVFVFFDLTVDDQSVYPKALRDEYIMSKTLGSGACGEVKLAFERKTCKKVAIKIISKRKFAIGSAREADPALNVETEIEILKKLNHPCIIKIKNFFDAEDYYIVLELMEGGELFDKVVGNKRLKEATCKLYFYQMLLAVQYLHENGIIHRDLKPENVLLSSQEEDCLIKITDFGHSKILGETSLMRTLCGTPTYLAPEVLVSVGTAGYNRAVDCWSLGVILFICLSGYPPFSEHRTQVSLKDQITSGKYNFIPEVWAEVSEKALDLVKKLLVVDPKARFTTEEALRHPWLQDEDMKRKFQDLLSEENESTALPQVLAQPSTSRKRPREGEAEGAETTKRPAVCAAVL

CC(C)c1n[nH]c2c(NCc3ccc(-c4ccccn4)cc3)nc(SCCN)nc12 showed a pIC50 [1] of 8.70, a GI50 [2] of 22 nM and a GI50 [3] of 41 nM. The pIC50 [4] was 6.28, the GI50 [5] was 30 nM and the pIC50 [5] was 7.52. It also gave a GI50 [6] of 14 nM, a pIC50 [6] of 7.85 and a GI50 [7] of 17 nM. The pIC50 [7] was 7.77, the GI50 [8] was 25 nM and the pIC50 [8] was 7.60. The GI50 [9] was 33 nM, the pIC50 [9] was 7.48 and the GI50 [10] was 21.6 nM. For the same compound, the pIC50 [10] was 7.77, the Activity [11] was “Active” and the Activity [12] was “Active”. For the same compound, the Activity [13] was “inactive”, the inhibition [14] was “Tde” and the inhibition [15] was “Tde”. For the same compound, the inhibition [16] was “Tde”, the TGI [17] was “Active” and the TGI [18] was “Active”. The Activity [19] was “Active”, the Activity [20] was “Active” and the Activity [21] was “inactive”. The Activity [22] was “Active”, the Activity [23] was “Active” and the Activity [24] was “Active”. The Activity [25] was “Active” and the Activity [26] was “Active”.
